ChEMBL document CHEMBL4406834, “Phenylthiazoles with nitrogenous side chain: An approach to overcome molecular obesity” (Eur J Med Chem, 2019)
Converted amounts (≈) assume the structure as drawn.

Tests used:
Acinetobacter baumannii [1] = assay: Antibacterial activity against Acinetobacter baumannii ATCC 19606; assay type: functional; conditions: ATCC 19606 = CIP 70.34 = JCM 6841
Staphylococcus aureus [2] = assay: Antibiofilm activity against methicillin resistant Staphylococcus aureus NRS384 USA300 assessed as disruption of preformed biofilm at 4 x MIC incubated for 24 hrs by crystal violet staining based spectrophotometric analysis relative to control; assay type: functional
How it was run: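 MRSA USA300 overnight culture diluted 1:100 in tryptic soy broth + 1% glucose. Biofilm formed for 24 h at 37 °C. Planktonic cells removed, then compounds added at 256 to 2 µg/mL in TSB for 24 h at 37 °C. Wells washed with PBS, stained with 0.1% crystal violet for 30 min, destained with ethanol, read at OD595. Percent eradication relative to DMSO; unpaired t test.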

Listeria monocytogenes [3] = assay: Bactericidal activity against Listeria monocytogenes ATCC 19111 incubated for 18 to 20 hrs followed by replating on tryptic soy agar plate and further incubated for 18 to 24 hrs by CLSI-based broth microdilution assay; assay type: functional
Listeria monocytogenes [4] = assay: Antibacterial activity against Listeria monocytogenes ATCC 19111 after 18 to 20 hrs by CLSI-based broth microdilution assay; assay type: functional
Enterococcus faecium = assay: Antibacterial activity against vancomycin-resistant Enterococcus faecium ATCC 700221 after 18 to 20 hrs by CLSI-based broth microdilution assay; assay type: functional
How it was run: (§1)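 Broth microdilution per CLSI. Strains grown aerobically overnight on tryptone soy agar at 37 °C, adjusted to 0.5 McFarland, then diluted in cation-adjusted Mueller-Hinton broth to about 5 × 10^5 CFU/mL. Compounds (10 mg/mL DMSO stocks) serially diluted. Incubated aerobically at 37 °C for 18-20 h. MIC is the lowest concentration with no visible growth.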

Enterococcus faecalis = assay: Antibacterial activity against vancomycin-resistant Enterococcus faecalis ATCC 51299 after 18 to 20 hrs by CLSI-based broth microdilution assay; assay type: functional; how it was run: as §1
[5] = system: Staphylococcus epidermidis; assay: Antibacterial activity against methicillin-resistant Staphylococcus epidermidis NRS101 after 18 to 20 hrs by CLSI-based broth microdilution assay; assay type: functional; how it was run: as §1
Staphylococcus aureus [6] = assay: Bactericidal activity against vancomycin-resistant Staphylococcus aureus 12 incubated for 18 to 20 hrs followed by replating on tryptic soy agar plate and further incubated for 18 to 24 hrs by CLSI-based broth microdilution assay; assay type: functional
How it was run: (§2)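 MBC: after the broth microdilution MIC (CAMHB, ~5 × 10^5 CFU/mL, 37 °C, 18-20 h), 4 µL from wells without growth plated onto tryptic soy agar. Plates incubated 37 °C for 18-20 h. MBC is the lowest concentration giving 99.9% reduction in growth.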

Staphylococcus aureus [7] = assay: Bactericidal activity against vancomycin-resistant Staphylococcus aureus 10 incubated for 18 to 20 hrs followed by replating on tryptic soy agar plate and further incubated for 18 to 24 hrs by CLSI-based broth microdilution assay; assay type: functional; how it was run: as §2
Staphylococcus aureus [8] = assay: Bactericidal activity against methicilline-sensitive Staphylococcus aureus NRS-107 incubated for 18 to 20 hrs followed by replating on tryptic soy agar plate and further incubated for 18 to 24 hrs by CLSI-based broth microdilution assay; assay type: functional; how it was run: as §2
Staphylococcus aureus [9] = assay: Antibacterial activity against vancomycin-resistant Staphylococcus aureus 10 after 18 to 20 hrs by CLSI-based broth microdilution assay; assay type: functional; how it was run: as §1
Staphylococcus aureus [10] = assay: Antibacterial activity against methicilline-sensitive Staphylococcus aureus ATCC 6538 after 18 to 20 hrs by CLSI-based broth microdilution assay; assay type: functional; how it was run: as §1
HaCaT [11] = assay: Cytotoxicity against human HaCaT cells up to 32 ug/ml after 2 hrs by MTS assay; assay type: cell-based
Caco-2 [12] = assay: Cytotoxicity against human Caco2 cells up to 32 ug/ml after 2 hrs by MTS assay; assay type: cell-based; conditions: caco-2, 2 h
Acinetobacter baumannii [13] = assay: Bactericidal activity against Acinetobacter baumannii ATCC 19606; assay type: functional; conditions: ATCC 19606 = CIP 70.34 = JCM 6841
Staphylococcus aureus [14] = assay: (§3) Antibacterial activity against intracellular methicillin resistant Staphylococcus aureus USA400 infected in mouse J774 cells assessed as reduction in intracellular bacterial cells at 2 times MIC concentration incubated for 24 hrs followed by re-plating on TSA plate for 18 to 22 hrs by serial dilution method relative to control; assay type: functional
How it was run: (§4)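 J774 murine macrophages in DMEM + 10% FBS, 37 °C, 5% CO2, infected with MRSA USA400 at MOI ~10:1 for 1 h. Washed with gentamicin 100 µg/mL to kill extracellular bacteria. […] Cells lysed with 0.1% Triton-X, serially diluted in PBS, plated on TSA for 18-22 h, CFU counted. One-way ANOVA with Dunnett's test.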

Staphylococcus aureus [15] = assay: as §3, with “assessed as log10 reduction in” for “assessed as reduction in”, “dilution method” for “dilution method relative to control”; assay type: functional; how it was run: as §4
[16] = Cmax in Sprague-Dawley rat at 50 mg/kg, po administered via gavage measured after 90 mins by LC-MS/MS analysis; assay type: ADME, organism-based; set-up: dose 50 mg/kg, route oral; conditions: in vivo
How it was run: (§5)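 Three male naïve Sprague-Dawley rats received a single oral gavage dose of 50 mg/kg in 2% ethanol/48% PEG 400/50% water. Blood was collected into EDTA-K2 tubes over 12 h after dosing. Plasma was protein-precipitated with acetonitrile and compound concentration quantified by LC/MS/MS.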

[17] = Tmax in Sprague-Dawley rat at 50 mg/kg, po administered via gavage measured over 12 hrs by LC-MS/MS analysis; assay type: ADME, organism-based; conditions: in vivo; how it was run: as §5
[18] = Clearance in Sprague-Dawley rat at 50 mg/kg, po administered via gavage after 12 hrs by LC-MS/MS analysis; assay type: ADME, organism-based; conditions: in vivo; how it was run: as §5
[19] = Volume of drug distribution in Sprague-Dawley rat at 50 mg/kg, po administered via gavage measured over 12 hrs by LC-MS/MS analysis; assay type: ADME, organism-based; conditions: in vivo; how it was run: as §5
[20] = Half life in Sprague-Dawley rat at 50 mg/kg, po administered via gavage measured over 12 hrs by LC-MS/MS analysis; assay type: ADME, organism-based; conditions: in vivo; how it was run: as §5
HaCaT [21] = assay: Cytotoxicity against human HaCaT cells up to 64 ug/ml after 2 hrs by MTS assay; assay type: cell-based
Caco-2 [22] = assay: Cytotoxicity against human Caco2 cells up to 64 ug/ml after 2 hrs by MTS assay; assay type: cell-based; conditions: caco-2, 2 h
J774 = assay: Cytotoxicity against mouse J774 cells after 24 hrs by MTS assay; assay type: cell-based; conditions: j774, 24 h
How it was run: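 J774 murine macrophages were incubated with compound for 24 h, then given MTS reagent for 4 h. Absorbance was read at OD490.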

Structure (SMILES)	MIC (Acinetobacter baumannii [1]) [µg/mL]	inhibition (INH) (Staphylococcus aureus [2]) [%]	MBC (Listeria monocytogenes [3]) [µg/mL]	MIC (Listeria monocytogenes [4]) [µg/mL]	MIC (Enterococcus faecium) [µg/mL]	MIC (Enterococcus faecalis) [µg/mL]	MIC [5] [µg/mL]	MBC (Staphylococcus aureus [6]) [µg/mL]	MBC (Staphylococcus aureus [7]) [µg/mL]	MBC (Staphylococcus aureus [8]) [µg/mL]	MIC (Staphylococcus aureus [9]) [µg/mL]	MIC (Staphylococcus aureus [10]) [µg/mL]	MBC (Acinetobacter baumannii [13]) [µg/mL]	other results
C/C(=N\NC(=N)N)c1sc(-c2ccc(N3CCCC(C)C3)cc2)nc1C (stereo not drawn)	32 (≈ 86.4 µM)	50	8 (≈ 21.6 µM)	2 (≈ 5.4 µM)	4 (≈ 10.8 µM)	8 (≈ 21.6 µM)	4 (≈ 10.8 µM)	8 (≈ 21.6 µM)	16 (≈ 43.2 µM)	16 (≈ 43.2 µM)	8 (≈ 21.6 µM)	8 (≈ 21.6 µM)	32 (≈ 86.4 µM)	Activity (HaCaT [11]): Non-Toxic; Activity (Caco-2 [12]): Non-Toxic
C/C(=N\NC(=N)N)c1sc(-c2ccc(N3CCCCC3)cc2)nc1C	32 (≈ 89.8 µM)	72	16 (≈ 44.9 µM)	8 (≈ 22.4 µM)	8 (≈ 22.4 µM)	16 (≈ 44.9 µM)	8 (≈ 22.4 µM)	16 (≈ 44.9 µM)	16 (≈ 44.9 µM)	8 (≈ 22.4 µM)	4 (≈ 11.2 µM)	4 (≈ 11.2 µM)	64 (≈ 180 µM)	inhibition (INH) (Staphylococcus aureus [14]): 93.2%; Activity (Staphylococcus aureus [15]): 1.18 log10CFU/ml; Cmax [16]: 9700 to 10000 ng/mL; Tmax [17]: 1.3 h; CL/F [18]: 12.7 mL/min; Vd [19]: 4.42 L; half-life [20]: 4 h; Activity (HaCaT [21]): Non-Toxic; Activity (Caco-2 [22]): Non-Toxic; Activity (J774): Non-Toxic
